# The list is not random: actives were taken first. Their share in the collection is about 1.8%.
# PPC-1+TRAIL kill: compounds killing PPC-1 cancer cells with TRAIL present, primary screen, TRAIL potentiator project, ATPLite luminescence, uHTS; PPC-1 cells + TRAIL, ATPLite viability luminescence; cell killing (% activity), % at 4 µM or 5 µM; 220,000 compounds, 0.41% hits; AID 1443, 2008;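 active means cell killing above 50% in the first pass at 4 µM, then a duplicate retest at 5 µM averaging 50% or more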;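 further: plate controls were cells with TRAIL plus DMSO for no effect and medium-only wells lacking cells for full effect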
# FLuc act counter: FLuc activators, initial screening, artefact control for FLuc-dependent activation tests, biochemical, ATPlite luminescence | AID 1027, 2008 | Luciferin 4-monooxygenase (Photinus pyralis), P08659 | 200,000 tested, under 10 active | ATPlite luciferase biochemical, 10 min; 0 = ATP-free wells, 1 = DMSO control | activation factor at 10 µM;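 active means luciferase activation factor, scaled between plate controls, of at least 2 with compound at 10 µM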
# Target sequence (P08659 whole entry, looked up): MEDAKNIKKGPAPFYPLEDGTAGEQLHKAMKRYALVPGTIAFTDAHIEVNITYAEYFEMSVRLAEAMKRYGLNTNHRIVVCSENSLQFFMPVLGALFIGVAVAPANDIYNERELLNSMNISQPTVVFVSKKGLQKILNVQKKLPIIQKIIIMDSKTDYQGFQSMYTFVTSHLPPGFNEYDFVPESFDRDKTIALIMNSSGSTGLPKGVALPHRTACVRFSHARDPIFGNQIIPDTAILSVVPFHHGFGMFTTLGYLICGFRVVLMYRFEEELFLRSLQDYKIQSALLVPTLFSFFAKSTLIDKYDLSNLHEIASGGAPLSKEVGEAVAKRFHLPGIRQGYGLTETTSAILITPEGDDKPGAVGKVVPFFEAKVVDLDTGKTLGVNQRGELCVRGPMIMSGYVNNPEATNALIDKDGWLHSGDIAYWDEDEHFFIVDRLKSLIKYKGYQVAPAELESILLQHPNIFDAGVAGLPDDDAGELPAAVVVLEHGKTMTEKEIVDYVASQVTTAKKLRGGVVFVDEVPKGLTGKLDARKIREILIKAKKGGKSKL
#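 Material: Luciferase/luciferin reagent mix | Doses: Test compounds dosed from 2 mM stocks in 100% DMSO | Timing: 10 min incubation after luciferase reagent addition, room temperature | Measured by: Luminescence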
# FLuc inhib CS: firefly luciferase enzyme inhibitors, primary screen, artefact control for luciferase-based inhibitor screens, biochemical, luminescence, ATPLite. 200,000 compounds, 1.5% hits. inhibition, % at 10 µM. 10 min;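 active means inhibition above about 50% when tested at 10 µM, limit read from the data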
# C8 TRAIL sens: viability loss with TRAIL in NB7+C8 cells, primary screen, TRAIL sensitizer project, cell-based, ATPlite luminescence; inhibition (viability loss, TRAIL sensitization), % at 10 µM; 360,000 compounds, 1% hits; AID 624354, 2012;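 active means compounds causing at least 50% loss of cell viability in the single-dose screen, relative to plate controls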
# beta cell repl: inducers of MIN6 beta-cell proliferation, primary screen, ATP luminescence, uHTS; MIN6 cells proliferation, ATPlite luminescence, 48 h; cells starved in 0.2% serum; 100% = growth in 10% serum; proliferation, % at 10 µM; 330,000 compounds, 0.29% hits;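 active means compounds whose signal lies at least 3.5 SD above the mean of all wells on their plate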;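 further: 0% = DMSO-treated cells in low-serum medium and 100% = 10% serum control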
# iPSC survival up: enhancers of single-cell hiPSC survival, primary screen, ATPlite luminescence. 100% = ROCK inhibitor wells, 0% = DMSO. survival enhancement, % at 20 µM. 360,000 compounds, 0.044% hits. AID 602274, 2012; in the data active means survival enhancement above about 18%;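 further: cells exposed to compounds for 16 hours before the ATP read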
# PPC1 cytotox: cytotoxicity in PPC-1 cells, confirmation, cytotoxicity control for TRAIL apoptosis potentiator project, cell-based, ATP content luminescence. shares compounds with PPC-1+TRAIL kill. PPC-1 viability, ATPlite luminescence, overnight. cytotoxicity, % at 5 µM. 1,200 compounds, 50% hits. AID 1447, 2008;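 active means reconfirmed compounds whose average cytotoxicity reaches 50% or more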;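 further: 0% = DMSO-treated cells and 100% = wells holding medium but no cells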
# * hit, by the source's call; / = no result shown.
SMILES,PPC-1+TRAIL kill,FLuc act counter,FLuc inhib CS,C8 TRAIL sens,beta cell repl,iPSC survival up,PPC1 cytotox
COc1cc(C)nc(NS(=O)(=O)c2ccc(C)cc2)n1,22,1,-1,-17,0,-1,/
OC[C@H]1O[C@@H](n2cnc3c(NC4CCCC4)ncnc32)[C@H](O)[C@@H]1O,3,1.1,-9,-2,0,3,/
O=C(NCC1CC1)c1ccc2c3n(nc2c1)-c1ccccc1CO3,80*,/,/,83*,-8,-5,76*
Cc1cc(C(=O)COC(=O)c2cccnc2Cl)c(C)n1CC1CCCO1 (centres undefined),79*,0,96*,16,-6,-1,77*
Cc1ccc(C(=O)Nc2ncc3c(Cl)cccc3n2)cc1,74*,0.1,94*,83*,-4,-5,67*
COc1cccc(N=c2oc3ccc(OC)cc3cc2-c2nc3ccccc3[nH]2)c1,9,0.9,13,63*,-3,-3,26
CN=C1N(C)C[C@@H]2[C@@H]3C(=O)N(C)C(=O)[C@@H]3[C@](Cc3ccccc3)(C(=O)OC)N12,/,/,/,23,/,0,/
COc1nc(OC)nc(N2CCC(C(=O)NCc3cccs3)CC2)n1,-1,1,-3,-4,-2,2,2
COc1ccc(N2CCN(C(=O)Cn3ncc4c([nH]c5ccccc54)c3=O)CC2)cc1,/,/,/,-1,-2,-1,/
COc1ccc(S(=O)(=O)N2CCCC(C(=O)NCCN3CCOCC3)C2)cc1C (centres undefined),/,/,/,-3,0,0,/
COc1cc(NC(=O)COc2ccc(C)c(C)c2)ccc1NC(=O)c1ccco1,/,/,/,-13,0,0,/
O=S(=O)(Nc1ccc(-n2cnnn2)cc1)c1cccc(F)c1,/,/,/,3,-1,0,/
NSc1nc(N)c2nc(-c3ccccc3)c(-c3ccccc3)nc2n1,12,1,-2,-3,-4,-1,/
S=C(Nc1ccc(Oc2ccccc2)cc1)N(CCCN1CCOCC1)Cc1ccccn1,26,1,-4,8,-2,0,/
O=S1(=O)N[C@H](Cc2ccccc2)COc2cccc(N3CCN(Cc4ccccc4F)CC3)c21,/,/,/,12,/,-1,/
O=C1c2ccccc2C(=O)C1c1ccncc1,59*,0.2,80*,57*,-3,-4,58*
CCOC(=O)C1C(=O)NCC2CCCC21 (centres undefined),6,1,-4,7,-1,-3,4
COc1ccc(C(=O)NC(=O)Nc2cc(C)ccn2)cc1,87*,0.1,92*,84*,-5,-2,87*
COc1ccccc1C(=O)Nc1ccc2c(c1)nc1n2CCSC1,28,0.2,78*,43,-5,0,35
O=C(COc1ccccc1Cl)Nc1ccc(N2CCCC2)cc1,/,/,/,0,-2,0,/
N/C(=N\OC(=O)CCC1CCCC1)c1ccc(Br)cc1,/,/,/,0,-3,0,/
CCOC(=O)Cc1csc(NC(=O)c2cc(C)c(C)s2)n1,/,/,/,5,-3,1,/
CCc1nnc(NC(=O)CSc2nc3c(cc2C#N)CCC3)s1,65*,0.8,21,64*,-3,-4,69*
CC1(C(=O)NCc2ccc(F)c(F)c2)Cc2c(-c3ccccc3)ccnc2O1 (centres undefined),/,/,/,4,/,4,/
c1ccc(-c2nc3cc4ccccc4cc3[nH]2)nc1,89*,0,95*,86*,-5,-4,90*
SMILES,PPC-1+TRAIL kill,FLuc act counter,FLuc inhib CS,C8 TRAIL sens,beta cell repl,iPSC survival up,PPC1 cytotox
COc1cc(/C=N/Nc2ccc(Cl)c(C(=O)O)c2)ccc1OC(=O)c1ccccc1F,/,/,/,-20,-6,0,/
Cc1cc(NC(=O)c2ccc(S(=O)(=O)N3CCOCC3)cc2)nc2c1c(=O)oc1ccccc12,5,1,3,/,-1,/,/
CC(C)(C)C(=O)Nc1ccc(N=Nc2ccccc2)cc1,62*,0.1,90*,82*,-5,-1,68*
CCC(=O)Nc1cc2nn(-c3ccccc3)nc2cc1Cl,60*,0.3,74*,64*,0,-4,60*
Cc1ccnc(NC(=O)c2ccc3c(c2)OCO3)c1,75*,0.1,92*,77*,-5,-1,74*
O=C(OCc1ccccc1)c1cnc(Cl)c(Cl)c1,/,/,/,-1,-2,-1,/
CC1CCCN(c2ncnc3c2cnn3-c2ccccc2)C1 (centres undefined),78*,/,/,86*,-5,-2,78*
Cc1ccc(C(=O)CN2C(=O)c3ccccc3S2(=O)=O)cc1,45,/,/,29,-4,0,46
CSc1ccc(Cl)c(C(=O)Nc2ccc(Cl)cn2)c1,14,1,-1,18,0,0,/
Cc1cc(C(=O)COC(=O)c2ccccc2Br)c(C)n1CC1CCCO1 (centres undefined),80*,/,/,77*,-7,0,76*
COc1ccc(N(C(=O)c2snc(C(N)=O)c2N)C(C(=O)NCc2ccccc2)c2ccc(O)cc2)cc1OC (centres undefined),/,/,/,-2,-2,0,/
N#Cc1cc2c(nc1SCc1nc3ccccc3[nH]1)CCC2,35,0.2,78*,/,-6,/,30
CCOC(=O)COc1ccc2c(C#N)c3ccccn3c2c1,-11,1,-3,3,/,-2,/
CCCCCCn1c2c(c(=N)c3c1CCC3)CCC2,18,1,-4,29,-6,-3,23
Cc1ccc(-c2csc(SCC(=O)c3c(N)n(C4CC4)c(=O)[nH]c3=O)n2)cc1,/,/,/,-1,-2,-1,/
O=C(O)c1cc(N/N=C/c2ccc3c(c2)OCO3)ccc1Cl,17,0.8,21,-3,-2,2,/
Cc1ccc(C(=O)O)c(C(=O)Nc2nc3ccccc3s2)c1,/,/,/,14,-1,0,/
CC1(C)CC(=O)C=C(NNC(=O)c2ccccc2O)C1,79*,0.1,91*,71*,-6,-4,75*
COc1cccc(C(=O)Cn2c(=N)n(C)c3ccccc32)c1,54*,0.7,32,59*,-5,-5,50
CN(Cc1ccccc1)C(=O)c1ccc(NC(=O)Cc2ccc(NC(=O)C3CCCN(C(=O)c4ccccc4)C3)cc2)cc1 (centres undefined),/,/,/,4,/,1,/
CC1CCCCN1C(=O)COC(=O)c1cc([N+](=O)[O-])ccc1N1CCOCC1 (centres undefined),/,/,/,-4,-2,0,/
